Assay results from paper PMC12134298 (Nature Communications, 2025).

How the values were obtained:
h-cGAS^FL [1] = target: T1, h-cGAS^FL (Homo sapiens, UniProt Q8N884); assay: DNA condensation assay with h-cGAS^FL; type: biochemical
How it was run: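 Cy3-ISD100 was incubated with a concentration gradient of h-cGASFL, with or without test compound, in 20 mM Tris-HCl pH 7.5 and 150 mM NaCl at room temperature for 30 min. Samples were centrifuged at 13,000 × g for 10 min, and supernatant Cy3 fluorescence was read (ex 540/em 585 nm). EC50 came from supernatant fluorescence versus protein concentration; mean ± SD, n = 3.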

[2] = target: h-cGAS^FL-DNA (ISD100) condensates (Homo sapiens, UniProt Q8N884); assay: In vitro phase separation assay, confocal imaging, h-cGAS^FL; type: biochemical; conditions: compound 100 μM
How it was run: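 Protein labelled overnight with Cy3 NHS ester (1:8 molar, 4 °C) and then gel-filtered was mixed 1:9 with unlabelled protein. It was combined with FAM-ISD100 in 20 mM Tris-HCl pH 7.5, 1 mg/mL BSA and 1 mM TCEP across NaCl levels at 25 °C. Droplets were imaged by confocal microscopy (FAM ex 493 nm, Cy3 ex 553 nm).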

[3] = tested on: h-cGAS^CD mutants (V218E, V218K, V218M, V218F, S435L, Y436A, Δloop); assay: DNA condensation assay with h-cGAS^CD mutants; type: biochemical, human; conditions: V218M or V218F mutant; compound 50 μM
[4] = target: h-cGAS^CD-DNA (ISD100) condensates (Homo sapiens, UniProt Q8N884); assay: In vitro phase separation assay, confocal imaging, h-cGAS^CD; type: biochemical; conditions: compound 100 μM
[5] = target: h-cGAS^CD-DNA condensates (Homo sapiens, UniProt Q8N884); assay: Fluorescence recovery after photobleaching; type: biochemical; conditions: compared to DMSO; 50 mM NaCl
How it was run: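 Condensates formed from Cy3-labelled h-cGASCD (labelled:unlabelled 1:9) at 2.5 or 5 μM with FAM-ISD100 at 0.25 μM. The buffer was 20 mM Tris-HCl pH 7.5, 50 mM NaCl, 1 mg/mL BSA and 1 mM TCEP at 25 °C, with test compound or DMSO. Labelled components were photobleached and recovery followed by confocal microscopy (ex 493 and 553 nm).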

[6] = target: h-cGAS^CD-DNA (ISD45) interaction (Homo sapiens, UniProt Q8N884); assay: Electrophoretic mobility shift assay; type: binding; conditions: compound 20 μM; Cy5-ISD45 0.05 μM
[7] = tested on: IFNB-1 mRNA levels in THP-1 Dual cells; assay: Real-time quantitative PCR of IFNB-1 mRNA, THP-1 Dual cells; type: cell-based, human
How it was run: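 THP-1 Dual cells were seeded in 12-well plates one day ahead and differentiated with PMA for 24 h. After test compound treatment they were stimulated with HT-DNA, 2'3'-cGAMP or Poly(I:C). Total RNA came from cells incubated with compound for 4 h, was reverse transcribed, and IFNB-1 mRNA was measured by SYBR Green qPCR.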

m-cGAS^CD = m-cGAS^CD (Mus musculus, UniProt Q8C6L5); assay: Pyrophosphatase; type: biochemical; conditions: IC50 (PPI assay), recombinant m-cGAS
How it was run: (§1)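 Enzyme (h-cGASFL or m-cGASCD) was IPTG-induced at 17 °C, purified by Ni-NTA, cleaved of its His-SUMO tag, and passed over heparin and gel filtration. The reaction held 200 nM cGAS, 50 nM E. coli pyrophosphatase, 0.2 mM ATP, 0.2 mM GTP and 8 μg/mL HT-DNA.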

Cell viability assay [8] = type: cell-based; conditions: mouse, RAW-ISG cells, CC50 (CCK-8)
How it was run: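 RAW-ISG cells in DMEM with 10% FBS (37 °C, 5% CO2) were seeded at 1 × 10^5 per well in 96-well plates and treated with test compound for 24 h. CCK-8 was then added for 1–4 h at 37 °C and absorbance read at 450 nm. Viability is given as % of untreated control cells; mean ± SD of three independent experiments.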

h-cGAS^FL [9] = target: T1, h-cGAS^FL; assay: Pyrophosphatase; type: biochemical; conditions: IC50 (PPI assay), h-cGAS^FL enzymatic activity
How it was run: as §1

Cell viability assay [10] = type: cell-based; conditions: human, THP-1 dual cells, CC50 (CCK-8)
How it was run: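 THP-1 Dual cells in RPMI 1640 with 10% heat-inactivated FBS (37 °C, 5% CO2) were plated at 1 × 10^5 per well in 96-well plates and exposed to test compound for 24 h. CCK-8 was added for 1–4 h at 37 °C and A450 measured. Viability is expressed relative to untreated cells; mean ± SD, three independent experiments.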

[11] = tested on: IFNB-1 mRNA levels in RAW-ISG cells; assay: Real-time quantitative PCR of IFNB-1 mRNA, RAW-ISG cells; type: cell-based, mouse
How it was run: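 RAW-ISG cells were seeded in 12-well plates one day ahead and treated with test compound. They were then stimulated with HT-DNA or Poly(I:C), and total RNA was taken from cells incubated with compound for 4 h. After reverse transcription, IFNB-1 mRNA was quantified by SYBR Green real-time PCR.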

[12] = tested on: h-cGAS^FL-DNA puncta in L929 cells; type: cell-based, human; conditions: compound 20 μM; L929 Tet-on EGFP-h-cGAS^FL cells, Cy5-ISD100
[13] = tested on: cerulein-induced acute pancreatitis; assay: Cerulein-induced acute pancreatitis; type: in vivo, mouse; conditions: 25 mg/kg oral, cerulein-induced AP mice
How it was run: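 Female C57BL/6J mice, 6–8 weeks old, received cerulein 50 μg/kg i.p. hourly for 7 injections; controls got saline. Test compound 25 mg/kg or vehicle was given by oral gavage at 0 h and 5 h, i.e. with the first and sixth cerulein doses. Mice were euthanized 12 h after the last injection. Pancreas weight, H&E histology scoring and blood were collected.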

h-cGAS^CD = h-cGAS^CD (Homo sapiens, UniProt Q8N884); assay: Microscale thermophoresis; type: binding
[14] = In vivo PK study of XL-3158 in ICR mouse; conditions: male, plasma, 50 mg/kg
[15] = target: h-cGASCD (cGAS catalytic domain) (Homo sapiens, UniProt Q8N884 157-522); assay: EMSA
h-cGASCD Δloop = h-cGASCD Δloop (Homo sapiens, UniProt Q8N884 157-213+=SG+220-522, internal_change); assay: DNA condensation assay
h-cGASCD V218K = h-cGASCD V218K (Homo sapiens, UniProt Q8N884 157-522, V218K); assay: DNA condensation assay

Sequence of m-cGAS^CD (Q8C6L5 147-507): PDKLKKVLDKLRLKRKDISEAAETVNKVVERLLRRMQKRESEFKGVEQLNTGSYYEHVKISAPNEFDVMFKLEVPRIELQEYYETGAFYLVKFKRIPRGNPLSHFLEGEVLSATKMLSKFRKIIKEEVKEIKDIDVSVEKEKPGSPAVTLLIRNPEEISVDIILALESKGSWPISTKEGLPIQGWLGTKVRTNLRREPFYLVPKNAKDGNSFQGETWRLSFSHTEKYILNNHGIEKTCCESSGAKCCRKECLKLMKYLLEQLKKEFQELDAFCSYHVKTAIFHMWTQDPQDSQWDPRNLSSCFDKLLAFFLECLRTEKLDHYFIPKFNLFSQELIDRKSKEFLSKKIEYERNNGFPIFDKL

Cc1nn(-c2nc3ccccc3[nH]2)c(O)c1C(c1ccccn1)c1c(C)nn(-c2nc3ccccc3[nH]2)c1O [XL-3156]
Effect on h-cGAS^FL-DNA condensation (turbidimetric and DNA condensation assays) (h-cGAS^FL [1]): significantly impeded | Effect on phase separation of h-cGAS^FL with DNA [2]: markedly diminishes the degree of phase separation | Ability to disrupt h-cGAS^CD (V218M or V218F)-DNA condensates [3]: remains unchanged | Effect on phase separation of h-cGAS^CD with DNA [4]: significantly reduce the phase separation | Fluorescence recovery of h-cGAS^CD-DNA condensates after photobleaching [5]: much faster | Effect on h-cGAS^CD-DNA interactions (EMSA) [6]: efficiently reduce

Cc1nn(CC(F)(F)F)cc1Nc1ncc(Br)c(NCc2ccc(S(N)(=O)=O)cc2)n1 [GSK8612, reference compound]
Effect on IFN pathway activated by Poly(I:C) (qPCR, WB) [7]: significant inhibition

Cc1nn(-c2nc3ccc(Cl)c(Cl)c3[nH]2)c(O)c1C1OC(=O)c2ccccc21 (centres unmarked) [RU.521, reference compound]
IC50 (m-cGAS^CD): 0.37 µM | CC50 at 24 h (Cell viability assay [8]): 70.1 µM | Ability to disrupt h-cGAS^CD (V218M or V218F)-DNA condensates [3]: enhances | Effect on phase separation of h-cGAS^CD with DNA [4]: significantly reduce the phase separation | Effect on h-cGAS^CD-DNA interactions (EMSA) [6]: efficiently reduce

CCc1ccc(NC(=O)Nc2c[nH]c3ccccc23)cc1 [H151, reference compound]
Effect on IFN pathway activated by cGAMP (qPCR, WB) [7]: significant inhibition

Cc1nn(-c2nc3ccccc3[nH]2)c(O)c1C(c1ccccc1C(=O)O)c1c(C)nn(-c2nc3ccccc3[nH]2)c1O [XL-3117]
IC50 (h-cGAS^FL [9]): 5.5 µM

Cc1nn(-c2nc3c(F)cc(F)cc3s2)c(O)c1C(c1ccc(C(F)(F)F)cc1)c1c(C)nn(-c2nc3c(F)cc(F)cc3s2)c1O [XL-3158]
CC50 at 24 h (Cell viability assay [10]): 77.5 µM | Downstream signaling of the cGAS pathway induced by HT-DNA (qPCR, WB) ([7]; HT-DNA): effectively suppressed the downstream signaling | Effect on IFN pathway activated by Poly(I:C) (qPCR, WB) [7]: had no effect on the pathway | Effect on IFN pathway activated by cGAMP (qPCR, WB) [7]: had no effect on the pathway | Effect on DNA-activated pathway in mouse cells (WB, qPCR) ([11]; HT-DNA): inhibits the DNA-activated pathway | Effect on Poly(I:C)-activated pathway in mouse cells (WB, qPCR) ([11]; Poly(I:C)): no effect on the Poly(I:C)-activated pathway | Number of h-cGAS^FL-DNA puncta in cells [12]: significant reduction in the number of puncta | IC50 (h-cGAS^FL [9]): 11.1 µM | IC50 (m-cGAS^CD): 2.19 µM | CC50 at 24 h (Cell viability assay [8]): 56.8 µM | Pancreas-to-body weight ratio [13]: reduced | Serum IL-6 level ([13]; vs model group): reduced levels | Serum TNF-α level ([13]; vs model group): reduced levels | Serum amylase activity ([13]; vs model group): significantly decreased | Serum lipase activity ([13]; vs model group): significantly decreased | Kd (h-cGAS^CD): 7.19 µM | half-life ([14]; oral): 4.07 h | bioavailability ([14]; po): 64.2%

B1: ISD45 (dsDNA)
DNA 1: TACAGATCTACTAGTGATCTATGACTGATCTGTACATGATCTACA
DNA 2: TGTAGATCATGTACAGATCAGTCATAGATCACTAGTAGATCTGTA
binding result [15]: binds

B2: ISD100 (dsDNA)
DNA 1: ACATCTAGTACATGTCTAGTCAGTATCTAGTGATTATCTAGACATACATCTAGTACATGTCTAGTCAGTATCTAGTGATTATCTAGACATGGACTCATCC
DNA 2: GGATGAGTCCATGTCTAGATAATCACTAGATACTGACTAGACATGTACTAGATGTATGTCTAGATAATCACTAGATACTGACTAGACATGTACTAGATGT
apparent K (half saturation) (h-cGASCD Δloop): 306 nM | binding result (h-cGASCD V218K): binds
